ChEMBL document CHEMBL1926557 (Bioorg Med Chem, 2012)

What was measured:
[1] = Antineuroinflammatory activity in LPS-stimulated rat microglia cells assessed as inhibition of PMA-stimulated superoxide anion release preincubated for 15 mins measured 70 mins after PMA challenge; format: functional
In short: (§1)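 Rat neonatal microglia (2 × 10^5 cells/well) primed with E. coli LPS 0.3 ng/mL for 17 h in DMEM + 10% FBS + penicillin/streptomycin at 35.9 °C, 5% CO2. Cells washed with warm HBSS, pre-exposed to compound (0.01–10 µM) or DMSO vehicle, then triggered with PMA 1 µM. Superoxide measured as superoxide dismutase-inhibitable reduction of ferricytochrome c. Triplicate wells, 2–4 experiments. IC50 derived.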

[2] = Cytotoxicity against rat microglia cells assessed as cell viability after 18 hrs by WST-1 assay; format: cell-based
In short: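 Rat neonatal microglia (10,000 cells/well) plated in LPS-free wells in FBS-free DMEM with penicillin/streptomycin. Compound (0.1–10 µM final) or DMSO vehicle added for 18 h at 36 °C, 5% CO2. WST-1 then added for 2 h, and formazan read at 450 nm against a 620 nm reference. Treated wells compared with vehicle, significance at p < 0.05.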

[3] = Cytotoxicity against rat microglia cells after 90 mins by LDH release assay; format: cell-based; settings: 1.5 h
In short: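 Short-term viability of PMA (1 µM)-stimulated rat microglia measured by LDH release, given as percent of total LDH. Total LDH is released LDH plus the intracellular LDH from cells lysed with 0.1% Triton X-100. LDH50 is the concentration causing release of 50% of total LDH. Data from 3–4 experiments.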

[4] = Antineuroinflammatory activity in LPS-stimulated rat microglia cells assessed as inhibition of PMA-stimulated TXB2 release preincubated for 15 mins measured 70 mins after PMA challenge; format: functional
In short: as §1, with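 “TXB2 in supernatant quantified by EIA.” for “Superoxide measured as superoxide dismutase-inhibitable reduction of ferricytochrome c.”, “wells, 1 mL final volume,” for “wells,”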

| Structure (SMILES) | IC50 [1] [µM] | Activity [2] | IC50 [3] [µM] | IC50 ([4]; read-out: IC50) [µM] | IC50 ([4]; read-out: IC50(app)) [µM] |
| --- | --- | --- | --- | --- | --- |
| [C-]#[N+][C@@]1(C)CC[C@H]2[C@H]3[C@@H](C(=C)CC[C@H]31)[C@H](CC(=C)C)C[C@@H]2C | > 10 | Non-toxic | > 10 | 1.72 |  |
| [C-]#[N+]C(C)(C)C[C@@H]1C[C@H](C)[C@H]2CC[C@](C)([N+]#[C-])[C@@H]3CCC(=C)[C@@H]1[C@H]23 | > 10 | Non-toxic | > 10 | 0.2 |  |
| [C-]#[N+]C(C)(C)C[C@@H]1C[C@H](C)[C@H]2CC[C@H](C)[C@@]3([N+]#[C-])CCC(=O)[C@@H]1[C@H]23 | > 10 | Non-toxic | > 10 | 1.43 |  |
| [C-]#[N+][C@@]12CCC(=C)[C@H]3[C@H](CC(C)(C)NC(=O)CN4CCC4=O)C[C@H](C)[C@@H](CC[C@@H]1C)[C@@H]32 [MONAMPHILECTINE A] | > 10 | Non-toxic | > 10 | 4.69 |  |
| CC(=O)Oc1ccccc1C(=O)O [ASPIRIN] |  |  |  | 3.12 |  |
| [C-]#[N+]C(C)(C)C[C@@H]1C[C@H](C)[C@H]2CC[C@H](C)[C@@]3([N+]#[C-])CCC(=C)[C@@H]1[C@H]23 [DIISOCYANOAMPHILECTENE] | > 10 | Non-toxic | > 10 | 0.23 |  |
| [C-]#[N+][C@@]12CCC(=C)[C@H]3[C@H](CC(C)(C)NC=O)C[C@H](C)[C@@H](CC[C@@H]1C)[C@@H]32 | > 10 | Non-toxic | > 10 | 1.48 |  |
| C=C1CC[C@@]2(NC=O)[C@H]3[C@H](CC[C@@H]2C)[C@@H](C)C[C@@H](CC(C)(C)NC=O)[C@H]13 | > 10 | Non-toxic | > 10 | 3.14 |  |
| CC(C(=O)O)c1ccc(-c2ccccc2)c(F)c1 (stereo not given) [FLURBIPROFEN] |  |  |  |  | 0.1 |
